# Data: ChEMBL document CHEMBL1759916, “Bicyclo[2.2.2]octyltriazole inhibitors of 11β-hydoxysteroid dehydrogenase type 1. Pharmacological agents for the treatment of metabolic syndrome” (Bioorg Med Chem Lett, 2011)
# Molecular target: T1, 11-beta-hydroxysteroid dehydrogenase type 2 (Homo sapiens, UniProt P80365)
# T1 sequence (P80365 whole entry): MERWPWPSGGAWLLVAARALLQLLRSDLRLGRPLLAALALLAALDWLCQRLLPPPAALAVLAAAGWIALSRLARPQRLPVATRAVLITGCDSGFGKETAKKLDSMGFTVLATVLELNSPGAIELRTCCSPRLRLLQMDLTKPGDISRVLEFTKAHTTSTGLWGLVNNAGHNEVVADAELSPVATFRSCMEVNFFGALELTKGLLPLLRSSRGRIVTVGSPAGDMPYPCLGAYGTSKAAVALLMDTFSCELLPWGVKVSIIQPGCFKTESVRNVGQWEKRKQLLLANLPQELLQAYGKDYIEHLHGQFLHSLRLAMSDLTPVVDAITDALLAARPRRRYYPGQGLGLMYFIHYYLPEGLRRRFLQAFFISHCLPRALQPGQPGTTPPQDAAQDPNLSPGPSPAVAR
# Experiment: Inhibition of human 11beta-HSD2 expressed in CHO-K1 cells assessed as conversion of [3H]-cortisol to [3H]-cortisone by scintillation proximity assay
# Format: cell-based
# Settings: not given
row,Compound,IC50 [nM]
1,CCS(=O)(=O)CCC12CCC(c3nnc(-c4ccc(Cl)cc4)n3C)(CC1)CC2,> 4000
2,CCS(=O)(=O)CCC12CCC(c3nnc(-c4ccccc4F)n3C)(CC1)CC2,> 4000

# Second part, the molecule after the results:
row,IC50 [nM],Compound
1,> 1000,CC(O)CCCC12CCC(c3nnc(-c4ccccc4C(F)(F)F)n3C)(CC1)CC2 (stereo not drawn)
2,> 4000,Cn1c(-c2ccccc2C(F)(F)F)nnc1C12CCC(CCS(=O)(=O)C(F)(F)F)(CC1)CC2
3,> 4000,CCS(=O)(=O)CCCC12CCC(c3nnc(-c4ccccc4C(F)(F)F)n3C)(CC1)CC2 [MK-0736]
4,> 4000,CC[S+]([O-])CCC12CCC(c3nnc(-c4ccccc4C(F)(F)F)n3C)(CC1)CC2 (stereo not drawn)

# Tested on: not listed separately
# Experiment: Clearance in C57 mouse at 2 mg/kg, iv
# Format: ADME, organism-based
# Set-up: dose 2 mg/kg, route intravenous
# Settings: in vivo
# Procedure, shortened: (§1)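 Mouse PK from 2 mg/kg IV and 10 mg/kg oral dosing. The PO AUC is reported normalized to dose.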
row,clearance [mL/min/kg],Compound
1,88,CC(O)CCCC12CCC(c3nnc(-c4ccccc4C(F)(F)F)n3C)(CC1)CC2 (stereo not drawn)

# Tested on: Mus musculus
# Experiment: Inhibition of 11beta-HSD1 in ICR mouse assessed as inhibition of conversion of [3H]-cortisone to [3H]-cortisol at 10 mg/kg, po administered 1 hr before [3H]-cortisone challenge
# Format: functional
# Settings: not given
# Procedure, shortened: (§2)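 Mouse pharmacodynamic model. Compound given 10 mg/kg PO, then 3H-cortisone by tail vein injection 1, 4 or 16 h after dosing. […] Plasma compound levels were measured after the PD studies.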
row,Compound,inhibition in vivo at 10 mg/kg [%]
1,CC(O)CCCC12CCC(c3nnc4n3CCCCCC4)(CC1)CC2 (stereo not drawn),67

# Tested on: Mus musculus
# Experiment: Inhibition of 11beta-HSD1 in ICR mouse assessed as inhibition of conversion of [3H]-cortisone to [3H]-cortisol at 10 mg/kg, po administered 16 hrs before [3H]-cortisone challenge
# Format: functional
# Settings: not given
# Procedure, shortened: as §2
row,Compound,inhibition in vivo at 10 mg/kg [%]
1,CCS(=O)(=O)CC12CCC(c3nnc(-c4ccccc4C(F)(F)F)n3C)(CC1)CC2,80
2,Cn1c(-c2ccccc2C(F)(F)F)nnc1C12CCC(CCS(=O)(=O)C(F)(F)F)(CC1)CC2,78
3,CCS(=O)(=O)CCCC12CCC(c3nnc(-c4ccccc4C(F)(F)F)n3C)(CC1)CC2 [MK-0736],63
4,CC[S+]([O-])CCC12CCC(c3nnc(-c4ccccc4C(F)(F)F)n3C)(CC1)CC2 (stereo not drawn),72

# Tested on: not listed separately
# Experiment: Bioavailability in C57 mouse at 2 mg/kg, iv and 10 mg/kg, po
# Format: ADME, organism-based
# Settings: in vivo
# Procedure, shortened: as §1
row,bioavailability [%],Compound
1,21,CC(O)CCCC12CCC(c3nnc(-c4ccccc4C(F)(F)F)n3C)(CC1)CC2 (stereo not drawn)

# Molecular target: T2, 11-beta-hydroxysteroid dehydrogenase type 2 (Mus musculus, UniProt P51661)
# T2 sequence (P51661 whole entry): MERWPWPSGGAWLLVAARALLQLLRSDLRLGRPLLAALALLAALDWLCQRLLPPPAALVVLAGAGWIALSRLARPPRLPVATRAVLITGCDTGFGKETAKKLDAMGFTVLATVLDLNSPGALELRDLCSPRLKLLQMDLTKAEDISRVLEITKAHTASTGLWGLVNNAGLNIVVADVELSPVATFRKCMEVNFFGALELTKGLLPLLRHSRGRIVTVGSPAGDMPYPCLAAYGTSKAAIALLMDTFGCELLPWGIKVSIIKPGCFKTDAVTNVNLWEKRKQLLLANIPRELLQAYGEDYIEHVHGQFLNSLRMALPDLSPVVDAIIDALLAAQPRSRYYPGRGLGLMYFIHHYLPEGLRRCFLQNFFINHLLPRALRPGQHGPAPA
# Experiment: Inhibition of mouse 11beta-HSD2 expressed in CHO-K1 cells assessed as conversion of [3H]-cortisol to [3H]-cortisone by scintillation proximity assay
# Format: cell-based
# Settings: not given
# Procedure, shortened: (§3)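 Scintillation proximity assay (SPA). IC50 values are the average of two determinations.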
row,Compound,IC50 [nM]
1,CCS(=O)(=O)CCC12CCC(c3nnc(-c4ccc(Cl)cc4)n3C)(CC1)CC2,> 4000
2,CCS(=O)(=O)CCC12CCC(c3nnc(-c4ccccc4F)n3C)(CC1)CC2,> 4000

# Now from value to molecule:
row,IC50 [nM],Compound
1,> 4000,CC(O)CCCC12CCC(c3nnc(-c4ccccc4C(F)(F)F)n3C)(CC1)CC2 (stereo not drawn)
2,> 4000,Cn1c(-c2ccccc2C(F)(F)F)nnc1C12CCC(CCS(=O)(=O)C(F)(F)F)(CC1)CC2
3,> 4000,CCS(=O)(=O)CCCC12CCC(c3nnc(-c4ccccc4C(F)(F)F)n3C)(CC1)CC2 [MK-0736]
4,> 4000,CC[S+]([O-])CCC12CCC(c3nnc(-c4ccccc4C(F)(F)F)n3C)(CC1)CC2 (stereo not drawn)

# Molecular target: 11-beta-hydroxysteroid dehydrogenase 1 (Mus musculus, UniProt P50172)
# Experiment: Inhibition of mouse 11beta-HSD1 expressed in CHO-K1 cells assessed as conversion of [3H]-cortisone to [3H]-cortisol by scintillation proximity assay
# Format: cell-based
# Settings: not given
# Chain of 11-beta-hydroxysteroid dehydrogenase 1 (Mus musculus, UniProt P50172) (P50172 whole entry): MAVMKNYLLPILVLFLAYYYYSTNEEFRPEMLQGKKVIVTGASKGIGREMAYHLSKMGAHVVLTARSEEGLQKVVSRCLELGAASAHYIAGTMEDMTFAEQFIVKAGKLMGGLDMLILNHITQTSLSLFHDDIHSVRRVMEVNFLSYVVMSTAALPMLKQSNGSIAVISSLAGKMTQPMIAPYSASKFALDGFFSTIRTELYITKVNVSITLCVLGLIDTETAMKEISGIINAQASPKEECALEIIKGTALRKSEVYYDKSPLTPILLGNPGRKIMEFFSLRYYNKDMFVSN
row,Compound,IC50 [nM]
1,CC(O)CCCC12CCC(c3nnc4n3CCCCCC4)(CC1)CC2 (stereo not drawn),19
2,CCS(=O)(=O)CCC12CCC(c3nnc(-c4ccc(Cl)cc4)n3C)(CC1)CC2,> 4000

# Continued, values first:
row,IC50 [nM],Compound
1,4,CCS(=O)(=O)CC12CCC(c3nnc(-c4ccccc4C(F)(F)F)n3C)(CC1)CC2
2,1.7,CC(O)CCCC12CCC(c3nnc(-c4ccccc4C(F)(F)F)n3C)(CC1)CC2 (stereo not drawn)
3,2.2,Cn1c(-c2ccccc2C(F)(F)F)nnc1C12CCC(CCS(=O)(=O)C(F)(F)F)(CC1)CC2
4,2.4,CCS(=O)(=O)CCCC12CCC(c3nnc(-c4ccccc4C(F)(F)F)n3C)(CC1)CC2 [MK-0736]
5,10,CC[S+]([O-])CCC12CCC(c3nnc(-c4ccccc4C(F)(F)F)n3C)(CC1)CC2 (stereo not drawn)

# Tested on: Mus musculus
# Experiment: Inhibition of 11beta-HSD1 in ICR mouse assessed as inhibition of conversion of [3H]-cortisone to [3H]-cortisol at 10 mg/kg, po administered 4 hrs before [3H]-cortisone challenge
# Format: functional
# Settings: not given
# Procedure, shortened: as §2
row,Compound,inhibition in vivo at 10 mg/kg [%]
1,CC(O)CCCC12CCC(c3nnc4n3CCCCCC4)(CC1)CC2 (stereo not drawn),41
2,CCS(=O)(=O)CC12CCC(c3nnc(-c4ccccc4C(F)(F)F)n3C)(CC1)CC2,94
3,CC(O)CCCC12CCC(c3nnc(-c4ccccc4C(F)(F)F)n3C)(CC1)CC2 (stereo not drawn),97
4,Cn1c(-c2ccccc2C(F)(F)F)nnc1C12CCC(CCS(=O)(=O)C(F)(F)F)(CC1)CC2,81
5,CCS(=O)(=O)CCCC12CCC(c3nnc(-c4ccccc4C(F)(F)F)n3C)(CC1)CC2 [MK-0736],92
6,CC[S+]([O-])CCC12CCC(c3nnc(-c4ccccc4C(F)(F)F)n3C)(CC1)CC2 (stereo not drawn),90

# Molecular target: 11-beta-hydroxysteroid dehydrogenase 1 (Homo sapiens, UniProt P28845)
# Experiment: Inhibition of human 11beta-HSD1 expressed in CHO-K1 cells assessed as conversion of [3H]-cortisone to [3H]-cortisol by scintillation proximity assay
# Format: cell-based
# Settings: not given
# Procedure, shortened: as §3
# Chain of 11-beta-hydroxysteroid dehydrogenase 1 (Homo sapiens, UniProt P28845) (P28845 whole entry): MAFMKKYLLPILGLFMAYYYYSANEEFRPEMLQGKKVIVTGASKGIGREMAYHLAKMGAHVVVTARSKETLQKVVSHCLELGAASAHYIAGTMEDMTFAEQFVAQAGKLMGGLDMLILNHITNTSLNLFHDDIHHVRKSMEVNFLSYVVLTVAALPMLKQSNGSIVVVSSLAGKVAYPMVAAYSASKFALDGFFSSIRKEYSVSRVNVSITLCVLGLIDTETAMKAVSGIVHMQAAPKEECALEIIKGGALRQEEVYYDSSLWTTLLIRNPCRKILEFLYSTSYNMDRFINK
row,Compound,IC50 [nM]
1,CC(O)CCCC12CCC(c3nnc4n3CCCCCC4)(CC1)CC2 (stereo not drawn),35
2,CCS(=O)(=O)CCC12CCC(c3nnc(-c4ccc(Cl)cc4)n3C)(CC1)CC2,2800

# Results, then the molecule that gave them:
row,IC50 [nM],Compound
1,< 1,CC(O)CCCC12CCC(c3nnc(-c4ccccc4C(F)(F)F)n3C)(CC1)CC2 (stereo not drawn)
2,6.1,Cn1c(-c2ccccc2C(F)(F)F)nnc1C12CCC(CCS(=O)(=O)C(F)(F)F)(CC1)CC2
3,3.2,CCS(=O)(=O)CCCC12CCC(c3nnc(-c4ccccc4C(F)(F)F)n3C)(CC1)CC2 [MK-0736]
4,4.1,CC[S+]([O-])CCC12CCC(c3nnc(-c4ccccc4C(F)(F)F)n3C)(CC1)CC2 (stereo not drawn)
